# Screening results from PubChem BioAssay.
# XiGFP reactiv – activators of X-chromosome reactivation in mouse fibroblasts. hit rate 0.055% among 360,000. AID 743238. XiGFP mouse fibroblasts, % GFP-positive cells imaging, 3 d; cells co-treated with 5-aza-dC sensitizer; scaled so ellipticine positive control = 100%. activation, % at 7.58 µM;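 active = mean normalized replicate activation at least 10% and every replicate at or above 10%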
#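 Schedule: 3 d treatment, 15 min room-temperature fixation; system: 68-5-11 XiGFP fibroblast line; buffer or medium: DMEM plus 5-aza-dC sensitizer; control set: ellipticine 6 µM positive control; compound: one concentration, pinned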
# Statin myotox sup – protects C2C12 myotubes from simvastatin toxicity | ATP luminescence, 48 h; scaled: DMSO 0, geranylgeraniol control 100 | rescue of ATP level, % at 7.49 µM | hit rate 0.78% among 330,000 | AID 602340;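 active = mean ATP rescue above about 67%, or every replicate alone reaching that limit, limit read from the data, passing the limit was not always enough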;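 note: myotubes were challenged with 10 µM simvastatin during compound exposure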
# E-selectin induc – E-selectin induction on HUVECs | P16581 | HUVEC E-selectin immunofluorescence imaging; normalized: neutral wells 0, TNF-alpha wells 100 | activation, % at 7.58 µM | hit rate 0.37% among 260,000;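 active = mean E-selectin-positive cell signal at least 10% of the positive control, reached in at least 60% of replicates, without over 20% cell loss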
#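 Read-out: % PE-positive cells | Test system: HUVEC | Doses: One compound dose added by pin transfer | Buffer or medium: EGM-2 over gelatin coat | Signal: Immunofluorescence imaging | Benchmarks: TNF-alpha, DMSO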
# FGF22 binding – FGF22 (human) thermal shift binding. Q9HCT0. activity (Tm shift, normalised), % at 9.99 µM. hit rate 1.5% among 340,000. recombinant FGF22 thermal shift, SYPRO orange fluorescence; percent of sucrose octasulfate shift, DMSO zero;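 active = mean Tm shift, scaled 0 neutral to 100 positive control, at about 1.3% or above, every replicate too, limit read from the data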
# Target sequence (Q9HCT0 whole entry, looked up): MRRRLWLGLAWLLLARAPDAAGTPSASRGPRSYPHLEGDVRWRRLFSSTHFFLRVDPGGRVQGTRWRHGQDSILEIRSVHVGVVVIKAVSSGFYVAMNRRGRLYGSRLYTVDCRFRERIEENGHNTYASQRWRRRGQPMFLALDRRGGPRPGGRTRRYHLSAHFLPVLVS
# DENV2 CPE – inhibitors of DENV2 cytopathic effect; DENV2-infected cells, cytopathic effect rescue, plate reader; CPE inhibition, % at 9.99 µM; hit rate 1.7% among 350,000; in the data active = CPE inhibition above about 20%, passing the limit was not always enough; tested in BHK-21 cells
# PglD DTNB – PglD (C. jejuni) enzyme inhibition; purified PglD enzyme, DTNB colorimetric CoA detection; inhibition, % at 12.5 µM; hit rate 0.098% among 360,000; in the data active = inhibition above about 16%, passing the limit was not always enough
# A number is an active result; - = inactive; ? = inconclusive; . = no result shown. An excerpt weighted towards active compounds, which were near 3.3% of everything screened.
SMILES,XiGFP reactiv,Statin myotox sup,E-selectin induc,FGF22 binding,DENV2 CPE,PglD DTNB
COc1ccc(-c2nc3c4ccccc4ccn3c2Cc2cccc(Cl)c2)cc1OC,.,-,-,-,75.8,-
COc1ccccc1S(=O)(=O)N(C)C[C@@H]1Oc2cc(C#CCC(C)C)ccc2S(=O)(=O)N([C@H](C)CO)C[C@H]1C,-,-,.,-,?,-
C[C@@H]1CN([C@@H](C)CO)C(=O)c2cccc(NC(=O)Nc3cccc4ccccc34)c2O[C@H]1CN(C)C(=O)NC1CCCCC1,-,-,-,.,.,.
O=C(Nc1ccccc1F)N[C@H]1CC[C@@H](CCNC(=O)C2CCC2)O[C@H]1CO,-,-,-,-,-,-
C=CCNC(=O)[C@H]1[C@@H]2C(=O)O[C@@H](c3ccccc3)[C@@H](c3ccccc3)N2[C@@H](c2ccc(OCCO)cc2)[C@]12C(=O)N(C(=O)OCCOC)c1ccc(C#Cc3ccc(OC)cc3)cc12,.,.,.,-,23,-
Cc1ccc2nc(Cl)c(C#N)cc2c1,-,.,-,43.4,-,.
CCCCc1nc(SCCN2CCOCC2)c2c(=O)n(C)c(=O)n(C)c2n1,-,.,.,43,-,.
C[C@H](CO)N1C[C@H](C)[C@H](CN(C)Cc2ccc(C(=O)Nc3ccccc3N)cc2)Oc2ccc(NC(=O)Cn3cnnn3)cc2C1=O,-,100,-,-,-,-
Cc1noc(C)c1NC(=O)N(C)C[C@@H]1Oc2cc(C#CCN(C)C)ccc2S(=O)(=O)N([C@H](C)CO)C[C@@H]1C,-,-,-,-,?,-
COC(=O)[C@]1(C)N[C@H](c2ccc(-c3cccc(Cl)c3)cc2)[C@@H]2C(=O)N(C)C(=O)[C@@H]21,-,-,-,-,-,-
COC(CN(C(=O)CCl)C(C(=O)NC1CCCCC1)c1ccccc1C)OC (stereo not given),-,.,-,-,.,.
COc1ccc(S(=O)(=O)N(C)C[C@@H]2Oc3ccc(NS(=O)(=O)c4ccc(Cl)cc4)cc3CC(=O)N([C@@H](C)CO)C[C@H]2C)cc1,-,73,-,-,-,-
COC(=O)CSc1nnc(CNC(=O)c2ccccc2F)n1-c1ccc(F)cc1,-,.,-,-,-,.
O=C(NCCNC(=O)c1cc(F)cc(F)c1)c1cc(F)cc(F)c1,-,-,-,-,29.6,-
CNC(=O)C[C@H]1CC[C@@H]2[C@@H](COc3ccc(NC(=O)Nc4cc(C)cc(C)c4)cc3C(=O)N2C)O1,-,-,-,-,-,-
CCCN1[C@H](C(=O)NCC(F)(F)F)[C@@H](CO)[C@@H]2Cn3c(ccc(-c4ccccc4)c3=O)[C@@H]21,-,-,-,-,92,-
Cc1ccc(S(=O)(=O)N(C)C[C@H]2Oc3ncc(Br)cc3C(=O)N([C@@H](C)CO)C[C@@H]2C)cc1,-,-,-,-,-,-
N#C[C@@H]1[C@H](c2ccccc2)[C@H](CO)N1C(=O)Cc1ccccc1,-,-,-,-,74,-
O=C(C[C@H]1C[C@H]2c3cc(NC(=O)Cc4ccncc4)ccc3O[C@H]2[C@H](CO)O1)NCCc1ccccc1,-,-,-,-,-,-
CC(C)c1ccc(NC(=O)C2CC(=O)N=C(N)S2)cc1 (stereo not given),.,138.2,.,.,.,-
Cc1n[nH]c(=O)nc1NCc1ccco1,.,-,.,.,.,-
O=C(Cc1ccccn1)N1CC(=O)N2[C@H](CO)[C@@H](c3ccc(C#CC4CCCCC4)cc3)[C@@H]2C1,-,.,-,.,26,.
CC(=O)N[C@H]1CC[C@H](CCNC(=O)Nc2ccc(C(F)(F)F)cc2)O[C@H]1CO,-,-,-,-,-,-
O=S(=O)(c1ccccc1C(F)(F)F)N1CCN(S(=O)(=O)c2ccccc2C(F)(F)F)CC1,.,112.6,.,.,.,-
c1ccc(-c2csc(-c3ccc(-c4csnn4)cc3)n2)cc1,-,.,-,-,54.2,.
COc1ccccc1-c1ccc2n(c1=O)C[C@H]1[C@H](CO)[C@@H](C(=O)NC3CCC3)N(C(=O)C3CCC3)[C@@H]21,-,-,-,-,-,-
O=c1c2ccccc2c(/C=N/c2nnc(Cc3ccccc3)s2)c(O)n1-c1ccc(Cl)cn1,-,.,-,-,-,.
C[C@@H]1CN([C@@H](C)CO)C(=O)c2cccc(NS(=O)(=O)c3ccc(F)cc3)c2O[C@@H]1CN(C)S(C)(=O)=O,-,.,-,-,-,-
O=C(c1ccccn1)N1CC(=O)N2[C@H](CO)[C@@H](c3ccc(C#CCc4ccccc4)cc3)[C@@H]2C1,-,.,-,.,-,.
